This note sets out measurements from ChEMBL document CHEMBL1134656, “Synthesis and antitumor activity of conjugates of muramyldipeptide, normuramyldipeptide, and desmuramylpeptides with acridine/acridone derivatives” (2001).

Assay [1] can be described thus: Half-lethal concentration against COLO,HCC2998,HCT116,SK-MEL-2 cell lines. It is filed as functional, Homo sapiens. The method in brief:
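NCI in vitro human tumor cell line screen. After a 24 h drug-free incubation, compounds were added at five 10-fold dilutions, with a maximum of 10^-4 M (test range 10^-4 to 10^-8 M). Cells were exposed for 2 days. Growth was read from the change in protein-stain optical density, and the half-lethal concentration (LC50) was derived for each cell line.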

Assay [2] deals with Panel (Carcinoma cell lines). Nature of the assay: ip score (intraperitoneal implants) measured as in vivo hollow fiber assay in minimum of 12 human cancer cell lines. It is filed as functional.
Assay [3] concerns Panel (Carcinoma cell lines). Briefly: sc score: subcutaneous implants. measured as in vivo hollow fiber assay in minimum of 12 human cancer cell lines. The format is functional.
Assay [4] concerns Cancer cell lines. Briefly: Cell kill activity against cancer cell lines; No. It is filed as functional, cell-based. The following applies: Homo sapiens.

Turning to `CC(=O)N[C@@H]1[C@H](OCc2ccccc2)O[C@@H](CO)[C@@H](O)[C@@H]1OCC(=O)N[C@@H](C)C(=O)N[C@H](CCC(=O)NCCCCNc1c2ccccc2nc2cccc([N+](=O)[O-])c12)C(N)=O`, the “MID log LC50” value in assay [1] is -4.26 M. In addition, the Ip score in assay [2] came out at 4. The Subcut score in assay [3] stood at 2.

`CC(=O)N[C@@H]1[C@H](OCc2ccccc2)O[C@@H](CO)[C@@H](O)[C@@H]1OC(C)C(=O)N[C@H](C(=O)N[C@H](CCC(=O)NCCCCNc1c2ccccc2nc2cccc([N+](=O)[O-])c12)C(N)=O)C(C)C` (stereo partly specified): in assay [1], the “MID log LC50” value is on record as -4.17 M. Also, the Ip score in assay [2] was determined as 32. For the same compound, the Subcut score in assay [3] is reported as 2.

Regarding `CC(=O)N[C@@H]1[C@H](OCc2ccccc2)O[C@@H](COC(=O)CCNc2c3ccccc3nc3cccc([N+](=O)[O-])c23)[C@@H](O)[C@@H]1OC(C)C(=O)N[C@@H](C)C(=O)N[C@H](CCC(N)=O)C(=O)OCc1ccccc1` (stereo partly specified), the “MID log LC50” value in assay [1] is recorded as -4.42 M.

Consider `CC(=O)N[C@@H]1[C@H](OCc2ccccc2)O[C@@H](CO)[C@@H](O)[C@@H]1OC(C)C(=O)N[C@@H](C)C(=O)N[C@H](CCC(=O)NCCCCNc1c2ccccc2nc2cccc([N+](=O)[O-])c12)C(N)=O` (stereo partly specified), for which the “MID log LC50” value in assay [1] is -5.49 M. Also, the Ip score in assay [2] is on record as 4. In assay [3], this compound came in with a Subcut score of 12.

As to `CC(=O)N[C@@H]1[C@H](OCc2ccccc2)O[C@@H](CO)[C@@H](O)[C@@H]1OC(C)C(=O)N[C@@H](C)C(=O)N[C@H](CCC(=O)NCCNCCNc1c2ccccc2nc2cccc([N+](=O)[O-])c12)C(N)=O` (stereo partly specified), the “MID log LC50” value in assay [1] is -4.56 M. The compound also showed an Ip score in assay [2] of 2. The cell kill activity result in assay [4] was “No cell kill activity”. Also, the Subcut score in assay [3] was 4.

Turning to `CC(=O)N[C@@H]1[C@H](OCc2ccccc2)O[C@@H](CO)[C@@H](O)[C@@H]1OCC(=O)N[C@@H](C)C(=O)N[C@H](CCC(=O)NCCCNc1c2ccccc2nc2cccc([N+](=O)[O-])c12)C(N)=O`, the “MID log LC50” value in assay [1] is given as -4.97 M. Besides, the Ip score in assay [2] is reported as 2. Besides, the cell kill activity result in assay [4] was “No cell kill activity”. Further, the Subcut score in assay [3] stood at 2.

In the case of `CC(=O)N[C@@H]1[C@H](OCc2ccccc2)O[C@@H](COC(=O)CCCCCNc2ccc([N+](=O)[O-])c3nc4ccc(O)cc4c(O)c23)[C@@H](O)[C@@H]1OC(C)C(=O)N[C@@H](C)C(=O)N[C@H](CCC(N)=O)C(=O)OCc1ccccc1` (stereo partly specified), the “MID log LC50” value in assay [1] is recorded as -4.23 M.

As for `COC(=O)[C@@H](CCC(N)=O)NC(=O)[C@@H](NC(=O)C(C)O[C@H]1[C@H](O)[C@H](COC(=O)CCCCCCCCCCNC(=O)c2ccc([N+](=O)[O-])c3c(O)c4ccccc4nc23)O[C@@H](OCc2ccccc2)[C@H]1NC(C)=O)C(C)C` (stereo partly specified), in assay [1], the “MID log LC50” value was -4.25 M.

On to `CC(=O)N[C@@H]1[C@H](OCc2ccccc2)O[C@@H](CO)[C@@H](O)[C@@H]1OCC(=O)N1CCC[C@H]1C(=O)N[C@H](CCC(=O)NCCCCCNc1c2ccccc2nc2cccc([N+](=O)[O-])c12)C(N)=O`, for which, in assay [1], the “MID log LC50” value is reported as -5.51 M. Also, in assay [2], the Ip score is 14. In assay [3], this compound displayed a Subcut score of 0.

In the case of `CC(=O)N[C@@H]1[C@H](OCc2ccccc2)O[C@@H](CO)[C@@H](O)[C@@H]1OCC(=O)N[C@@H](C)C(=O)N[C@H](CCC(=O)NCCCCCNc1c2ccccc2nc2cccc([N+](=O)[O-])c12)C(N)=O`, the “MID log LC50” value in assay [1] is -5.82 M. In assay [2], this compound had an Ip score of 16. In assay [3], this compound yielded a Subcut score of 8.
